Test results as given in ChEMBL document CHEMBL3259518, “Semisynthesis, ex vivo evaluation, and SAR studies of coumarin derivatives as potential antiasthmatic drugs” (Eur J Med Chem, 2014).

Experiments:
Assay type in all cases: functional
[1] = Antiasthamic activity in Wistar rat tracheal ring assessed as reversal of carbachol-induced contraction; details: Trachea
Outline: (§1)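 Tracheas from male Wistar rats (250–300 g) were cleaned and cut into 4–5 mm rings of 2–3 cartilages each. Tension was recorded with force transducers. After equilibration, rings were contracted with 1 µM carbachol and washed every 40 min for 2 h. Cumulative concentration–response curves followed carbachol contraction, with relaxation taken from tone before vs after addition. Theophylline (1.67–550 µM) was the positive control. Six animals per group; EC50 and Emax came from nonlinear curve fitting.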

[2] = Antiasthamic activity in Wistar rat tracheal ring assessed as reversal of carbachol-induced contraction at 0.1 to 500 uM relative to control; details: Trachea; outline: as §1
Trachea = experiment: Potency index, ratio of theophylline EC50 to compound EC50 for antiasthamic activity in Wistar rat tracheal ring assessed as reversal of carbachol-induced contraction

| EC50 [1] | Structure (SMILES) | Emax [2] | Ratio EC50 (Trachea) |
| --- | --- | --- | --- |
| 80 µM | COc1cc2ccc(=O)oc2cc1OC [SCOPARONE] | 100% | – |
| 245 µM | CCOc1ccc2ccc(=O)oc2c1 [ETHOXYCOUMARIN] | 100% | – |
| – | CCOC(=O)COc1ccc2ccc(=O)oc2c1 | 31% | – |
| 80 µM | CCOc1ccc2c(C)cc(=O)oc2c1 | 100% | – |
| – | Cc1cc(=O)oc2cc(OC(=O)c3ccccc3)ccc12 | 34% | – |
| – | O=C(Oc1cc2ccc(=O)oc2cc1OC(=O)c1ccccc1)c1ccccc1 | 12% | – |
| 449 µM | O=c1ccc2ccc(O)cc2o1 [UMBELLIFERONE] | 67% | – |
| – | CCOC(=O)COc1cc2ccc(=O)oc2cc1OCC(=O)OCC | 33% | – |
| 89 µM | CCCOc1cc2ccc(=O)oc2cc1OCCC | 100% | – |
| 231 µM | CC(=O)Oc1cc2ccc(=O)oc2cc1OC(C)=O | 77% | – |
| – | O=C(Oc1ccc2ccc(=O)oc2c1)c1ccccc1 | 26% | – |
| 267 µM | CCCOc1ccc2c(C)cc(=O)oc2c1 | 100% | – |
| 260 µM | Cc1cc(=O)oc2cc(O)ccc12 [HYMECROMONE] | 90% | – |
| – | CC(=O)Oc1ccc2ccc(=O)oc2c1 [7-ACETOXYCOUMARIN] | 16% | – |
| 200 µM | CCOC(=O)COc1ccc2c(C)cc(=O)oc2c1 | 70% | – |
| 360 µM | CC(=O)Oc1ccc2c(C)cc(=O)oc2c1 | 62% | – |
| 42 µM | CCOc1cc2ccc(=O)oc2cc1OCC | 100% | 4 |
| – | O=c1ccc2cc(O)c(O)cc2o1 [ESCULETIN] | 47.9% | – |
| 230 µM | COc1ccc2c(C)cc(=O)oc2c1 [HYMECROMONE METHYL ETHER] | 100% | – |
| 133 µM | CCCOc1ccc2ccc(=O)oc2c1 [7-PROPOXYCOUMARIN] | 100% | – |
| 244 µM | COc1ccc2ccc(=O)oc2c1 [HERNIARIN] | 100% | – |

| Structure (SMILES) | EC50 [1] | Emax [2] | Ratio EC50 (Trachea) |
| --- | --- | --- | --- |
| Cn1c(=O)c2nc[nH]c2n(C)c1=O [THEOPHYLLINE] | 144 µM | 100% | – |
